{"source": "ChEMBL document CHEMBL3272253", "about": "“Relationship of molecular structure to in vivo scintigraphic distribution patterns of carbon-11 labeled compounds. 3. (11C)Hydantoins” (J Med Chem, 1976)", "settings_in_all_cases": "in vivo", "key": {"Brain [1]": {"tested_on": "Brain", "test": "Drug level in iv dosed dog brain by gamma-scintillation counting analysis; call rule not given here", "type": "ADME, organism-based, Canis lupus familiaris", "outline": "(§1)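 Carbon-11-labeled hydantoin, 1–59 mCi of final product, dissolved in 1–1.5% aqueous NaOH and given iv to dogs. Distribution imaged serially for up to 2 hr or more with a scintillation camera fitted with a pinhole collimator (1-cm hyperbolic aperture), with whole-body scintiphotos at about 5 and 30 min. Readout is qualitative to semiquantitative; no coincidence imaging.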"}, "[2]": {"test": "Drug level in iv dosed dog kidney by gamma-scintillation counting analysis", "type": "ADME, organism-based, Canis lupus familiaris", "outline": "as §1"}, "[3]": {"test": "Drug excretion in iv dosed dog urine by gamma-scintillation counting analysis", "type": "ADME, organism-based, Canis lupus familiaris", "outline": "as §1"}, "[4]": {"test": "Drug excretion in iv dosed dog bile by gamma-scintillation counting analysis", "type": "ADME, organism-based, Canis lupus familiaris", "outline": "as §1"}, "Brain [5]": {"tested_on": "Brain", "test": "Drug level in iv dosed dog brain after 40 mins by gamma-scintillation counting analysis", "type": "ADME, organism-based, Canis lupus familiaris", "outline": "(§2)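 Dogs received the 11C-labeled hydantoin iv in 1–1.5% aqueous NaOH. Organs and tissues were taken at necropsy 40 min after dosing and placed at fixed geometrical positions in front of a thallium-activated NaI scintillation detector. Detected scintillation events gave quantitative estimates of tissue activity.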"}, "[6]": {"test": "Drug level in iv dosed dog cerebrospinal fluid after 40 mins by gamma-scintillation counting analysis", "type": "ADME, organism-based, Canis lupus familiaris", "outline": "as §2"}, "[7]": {"test": "Drug level in iv dosed dog blood after 40 mins by gamma-scintillation counting analysis", "type": "ADME, organism-based, Canis lupus familiaris", "outline": "as §2"}, "[8]": {"test": "Drug level in iv dosed dog kidney after 40 mins by gamma-scintillation counting analysis", "type": "ADME, organism-based, Canis lupus familiaris", "outline": "as §2"}, "[9]": {"test": "Drug level in iv dosed dog heart after 40 mins by gamma-scintillation counting analysis", "type": "ADME, organism-based, Canis lupus familiaris", "outline": "as §2"}, "[10]": {"test": "Drug level in iv dosed dog skeletal muscle after 40 mins by gamma-scintillation counting analysis", "type": "ADME, organism-based, Canis lupus familiaris, Muscle tissue", "outline": "as §2"}, "[11]": {"test": "Drug level in iv dosed dog lung after 40 mins by gamma-scintillation counting analysis", "type": "ADME, organism-based, Canis lupus familiaris", "outline": "as §2"}, "[12]": {"test": "Drug level in iv dosed dog stomach after 40 mins by gamma-scintillation counting analysis", "type": "ADME, organism-based, Canis lupus familiaris", "outline": "as §2"}, "[13]": {"test": "Drug level in iv dosed dog pancreas after 40 mins by gamma-scintillation counting analysis", "type": "ADME, organism-based, Canis lupus familiaris", "outline": "as §2"}, "Liver [14]": {"tested_on": "Liver", "test": "Drug level in iv dosed dog liver after 40 mins by gamma-scintillation counting analysis", "type": "ADME, organism-based, Canis lupus familiaris", "outline": "as §2"}, "[15]": {"test": "Drug level in iv dosed dog mesenteric fat after 40 mins by gamma-scintillation counting analysis", "type": "ADME, organism-based, Canis lupus familiaris", "outline": "as §2"}, "[16]": {"test": "Drug level in iv dosed dog omentum after 40 mins by gamma-scintillation counting analysis", "type": "ADME, organism-based, Canis lupus familiaris", "outline": "as §2"}, "[17]": {"test": "Drug level in iv dosed dog vein by gamma-scintillation counting analysis", "type": "ADME, organism-based, Canis lupus familiaris", "outline": "as §1"}, "[18]": {"test": "Drug level in iv dosed dog lung by gamma-scintillation counting analysis", "type": "ADME, organism-based, Canis lupus familiaris", "outline": "as §1"}, "Liver [19]": {"tested_on": "Liver", "test": "Drug level in iv dosed dog liver by gamma-scintillation counting analysis", "type": "ADME, organism-based, Canis lupus familiaris", "outline": "as §1"}, "Canis familiaris": {"tested_on": "Canis familiaris", "test": "Drug level in iv dosed dog by gamma-scintillation counting analysis", "type": "ADME, organism-based, Canis lupus familiaris", "outline": "as §1"}, "Brain [20]": {"tested_on": "Brain", "test": "Drug level in iv dosed dog brain after 5 to 30 mins by gamma-scintillation counting analysis", "type": "ADME, organism-based, Canis lupus familiaris", "outline": "as §1"}, "[21]": {"test": "Drug excretion in iv dosed dog bile after 5 to 30 mins by gamma-scintillation counting analysis", "type": "ADME, organism-based, Canis lupus familiaris", "outline": "as §1"}}, "data": [{"smiles": "O=C1N[11C](=O)C2(CCCc3ccccc32)N1", "note": "(configuration not stated)", "values": [{"measurement": "Drug uptake", "setting": "Brain [1]", "result": "Not Active"}]}, {"smiles": "O=C1N[11C](=O)C(c2ccccc2)(c2ccccc2)N1", "values": [{"measurement": "Drug uptake", "setting": "Brain [1]", "result": "Active"}, {"measurement": "Drug uptake", "setting": "[2]", "result": "Active"}, {"measurement": "Drug excretion", "setting": "[3]", "result": "metabolite_detected"}, {"measurement": "Drug excretion", "setting": "[4]", "result": "metabolite_detected"}, {"measurement": "Drug uptake", "setting": "Brain [5]", "result": "Active"}, {"measurement": "Drug uptake", "setting": "[6]", "result": "Active"}, {"measurement": "Drug uptake", "setting": "[7]", "result": "Active"}, {"measurement": "Drug uptake", "setting": "[8]", "result": "Active"}, {"measurement": "Drug uptake", "setting": "[9]", "result": "Active"}, {"measurement": "Drug uptake", "setting": "[10]", "result": "Active"}, {"measurement": "Drug uptake", "setting": "[11]", "result": "Active"}, {"measurement": "Drug uptake", "setting": "[12]", "result": "Active"}, {"measurement": "Drug uptake", "setting": "[13]", "result": "Active"}, {"measurement": "Drug uptake", "setting": "Liver [14]", "result": "Active"}, {"measurement": "Drug uptake", "setting": "[15]", "result": "Active"}, {"measurement": "Drug uptake", "setting": "[16]", "result": "Active"}]}, {"smiles": "CC1(CCC(=O)O)NC(=O)N[11C]1=O", "note": "(configuration not stated)", "values": [{"measurement": "Drug uptake", "setting": "[17]", "result": "Active"}, {"measurement": "Drug uptake", "setting": "[18]", "result": "Active"}, {"measurement": "Drug uptake", "setting": "Liver [19]", "result": "Active"}, {"measurement": "Drug uptake", "setting": "Canis familiaris", "result": "Active"}, {"measurement": "Drug uptake", "setting": "[2]", "result": "Active"}, {"measurement": "Drug excretion", "setting": "[3]", "result": "metabolite_detected"}, {"measurement": "Drug uptake", "setting": "Brain [20]", "result": "Not Active"}, {"measurement": "Drug excretion", "setting": "[21]", "result": "metabolite_notdetected"}]}, {"smiles": "O=C1N[11C](=O)C2(CCCCCC2)N1", "values": [{"measurement": "Drug uptake", "setting": "Liver [19]", "result": "Active"}, {"measurement": "Drug uptake", "setting": "Brain [1]", "result": "Active"}]}]}
